In the library only some 1.9% were active in any assay of this set; here they are far more common.
CHRM4 PAM – human M4 muscarinic receptor positive allosteric modulators, primary screen, CHO-K1 cells, Fluo-8 calcium fluorescence. activation, % at 3 µM. 360,000 compounds, 0.4% hits. CHO-K1 hM4/Gqi5, ACh EC20; 0% = ACh EC20, 100% = maximal ACh;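 active = activation above its plate's cutoff, the mean activation of sample wells plus 3 SD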
Target sequence (P08173 whole entry, looked up): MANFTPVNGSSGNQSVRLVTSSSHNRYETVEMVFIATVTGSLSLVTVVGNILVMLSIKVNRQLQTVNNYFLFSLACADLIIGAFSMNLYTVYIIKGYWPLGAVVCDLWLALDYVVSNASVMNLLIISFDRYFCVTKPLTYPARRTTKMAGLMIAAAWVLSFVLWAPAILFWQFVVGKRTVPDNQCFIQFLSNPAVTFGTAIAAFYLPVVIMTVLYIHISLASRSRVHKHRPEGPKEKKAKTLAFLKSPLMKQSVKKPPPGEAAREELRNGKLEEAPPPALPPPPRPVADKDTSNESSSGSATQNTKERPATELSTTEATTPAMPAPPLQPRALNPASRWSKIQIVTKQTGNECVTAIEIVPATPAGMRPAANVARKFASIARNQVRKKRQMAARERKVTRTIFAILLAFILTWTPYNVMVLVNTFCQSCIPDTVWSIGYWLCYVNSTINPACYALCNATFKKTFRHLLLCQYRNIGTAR
M4 ag – human M4 muscarinic receptor agonists, primary screen, CHO-K1 cells, Fluo-8 calcium fluorescence; Muscarinic acetylcholine receptor M4 (Homo sapiens), P08173; CHO-K1 hM4/Gqi5; vehicle 0%, full acetylcholine response 100%; activation, % at 3 µM; 360,000 compounds, 0.14% hits;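 active = activation above the run mean over all test wells plus 3 SD, cut at about 32% in these data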;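 also: peak over basal fluorescence ratio per well then scaled between controls; 0% = DMSO wells and 100% = acetylcholine at EC100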
M5 antag – human M5 muscarinic receptor antagonists, primary screen, CHO cells, Fluo-8 calcium fluorescence | CHO-hM5 cells, ACh EC80 | inhibition, % at 3 µM | 360,000 compounds, 0.59% hits | AID 624040, 2012;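 active = inhibition above a per-plate cutoff, the mean of that plate's test compounds plus 3 SD, cut at about 27% in these data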;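 also: 0% = acetylcholine EC80 with DMSO and 100% = DMSO without agonist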
CHRM5 agonist – human M5 muscarinic receptor agonists, primary screen, CHO-K1 cells, Fluo-8 calcium fluorescence; AID 624037, 2012; CHO-K1 hM5 cells; 0% DMSO wells, 100% maximal acetylcholine response; Muscarinic acetylcholine receptor M5 (Homo sapiens), P08912; activation, % at 3 µM; 360,000 compounds, 0.19% hits;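 active = activation above the run's mean over test compounds plus 3 SD, cut at about 23% in these data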;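 also: signal is peak over basal fluorescence ratio across the kinetic read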
M5 PAM – human M5 muscarinic receptor positive allosteric modulators, primary screen, CHO-K1 cells, Fluo-8 calcium fluorescence; Muscarinic acetylcholine receptor M5 (Homo sapiens), P08912; CHO-K1 hM5, ACh EC20 PAM; 0% = ACh EC20, 100% = ACh EC100; activation, % at 3 µM; 360,000 compounds, 0.3% hits; AID 624038, 2012;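 active = activation above the run cutoff, the mean activation of all test compounds plus 3 SD, cut at about 18% in these data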
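Assay system: CHO-K1 hM5 cells. Also added: acetylcholine at EC20 concentration, added after compound. Dosing: 3 µM, single dose. Times: compound preincubation 140 s before EC20 acetylcholine addition. Signal: Fluo-8 calcium fluorescence. Measure: % activation relative to EC20 and EC100 ACh responses. Repeats: singlicate, one well per test compound.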
CHRM4 antagonist – human M4 muscarinic receptor antagonists, primary screen, CHO cells, Fluo-8 calcium fluorescence. Muscarinic acetylcholine receptor M4 (Homo sapiens), P08173. CHO-hM4 cells, ACh EC80. inhibition, % at 3 µM. 360,000 compounds, 0.73% hits. AID 624125, 2012;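 active = inhibition above its plate's cutoff, the mean inhibition of sample wells plus 3 SD, cut at about 27% in these data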;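 also: 0% = acetylcholine EC80 with DMSO and 100% = DMSO without agonist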
Numbers without * were called inactive.

SMILES	CHRM4 PAM	M4 ag	M5 antag	CHRM5 agonist	M5 PAM	CHRM4 antagonist
Cc1ccc(-c2nc3sc4c(c3c(=O)n2N)CCCC4)cc1	37.7*	0.0	0.9	1.5	9.8	7.0
CNc1sc(C(=O)c2ccccc2F)c(N)c1-c1nc2ccccc2s1	22.1	2.9	4.5	2.1	7.4	34.1*
C[C@@H]1CN([C@H](C)CO)C(=O)CCCn2nncc2CO[C@H]1CN(C)Cc1ccc(Oc2ccccc2)cc1	-13.2	1.3	3.1	-3.8	-4.3	36.9*
COc1cccc(N2CC(C(=O)Nc3nnc(SCCC4OCCO4)s3)CC2=O)c1 (centres undefined)	-1.2	2.1	31.1*	-4.2	-8.6	-0.7
O=C(/C=C/c1ccccc1)CC(O)(c1ccccc1)C(F)(F)C(F)F (centres undefined)	-32.7	-2.0	6.6	-5.9	-9.5	46.9*
CCOc1ccc(NC(=O)CN(C)C(=O)CCC2CCCCC2)cc1OCC	1.7	2.7	10.3	-2.6	0.8	2.0
O=C(COC(=O)CNC(=O)c1ccc(Cl)cc1Cl)Nc1cccc(S(=O)(=O)N2CCCC2)c1	3.1	9.6	3.6	2.8	-8.0	-5.2
O=C(c1ccc(N2CCCC2=O)cc1)N1CCN(c2ccccc2)CC1	6.3	0.8	10.7	1.3	45.3*	-5.1
CC(C)(C)c1nnc(N/N=C/c2cc(Br)ccc2O)n(N)c1=O	-31.2	29.0	19.9	8.9	-22.3	34.2*
NNC(=O)c1oc2nc(-c3cccs3)cc(-c3ccco3)c2c1N	26.1*	13.1	24.6	-0.5	14.7	13.8
Cc1ccc2cc(NC(=O)c3ccc(C(C)(C)C)cc3)ccc2n1	11.3	21.0	27.4*	-2.5	-0.5	20.3
CC1(c2nnnn2Cc2ccccc2)CCC(=O)N1Cc1ccco1 (centres undefined)	11.8	1.2	3.9	0.2	2.1	-1.9
Cc1c(C(=O)c2ccc(Cl)cc2[N+](=O)[O-])c2ccccn2c1CCC#N	15.9	2.7	8.4	3.2	19.3*	-2.5
O=c1[nH]c(C2CCN(S(=O)(=O)c3ccc4c(c3)OCCO4)CC2)nc2c1nnn2Cc1ccc(F)cc1	-18.5	-0.1	14.1	-1.2	-0.6	47.9*
COc1ccc(/C=N/NC(=O)c2cccc([N+](=O)[O-])c2)cc1OC(=O)c1ccc(C)cc1	2.7	-0.7	-0.9	0.1	56.7*	-3.5
Cc1cnc(CNC(=O)c2csc([C@@H]3C[C@H](O)[C@@H](CO)O3)n2)cn1	1.9	0.8	2.3	1.0	-1.8	-7.7
COCCCOc1ccnc(CS(=O)c2nc3ccccc3[nH]2)c1C (centres undefined)	-0.7	3.6	-4.1	0.4	-4.3	-32.8
O=c1ccc2cccc([N+](=O)[O-])c2[nH]1	-0.5	0.4	4.5	0.9	-1.2	3.8
COc1cccc(NC(=O)CSCC(=O)Nc2ccccc2)c1	-4.0	1.2	-7.3	1.8	-3.1	-3.4
COc1ccc(S(N)(=O)=O)cc1C(=O)NNC(=O)C1COc2ccccc2O1 (centres undefined)	1.6	0.7	-4.5	-2.4	9.1	-18.9
O=c1ccc2cc(O)c(O)cc2o1	-2.0	-0.3	3.6	24.9*	-11.8	2.7
COc1cc2sc(-c3ccccc3OC)c(-c3ccc(OCCN4CCCCC4)cc3)c2cc1OC	-1.5	11.7	13.7	2.0	-7.6	24.7
O=C(CN1CCN(Cc2ccccc2)CC1)Nc1ccc(N2CCOCC2)cc1	-3.1	0.8	-22.5	2.9	11.2	2.9
CCC(=O)Nc1ccc(NCc2cccs2)cc1	0.4	0.5	0.0	1.5	1.8	-1.7
O=S(=O)(Nc1nc(SCc2ccc(Cl)cc2)n[nH]1)c1ccc(F)cc1	4.3	1.8	-23.5	9.4	22.1*	-19.6
SMILES	CHRM4 PAM	M4 ag	M5 antag	CHRM5 agonist	M5 PAM	CHRM4 antagonist
O=C(CCCN1C(=O)/C(=C\c2cccs2)SC1=S)Nc1cccc(C(=O)O)c1	21.1*	1.4	-4.9	-2.0	0.1	-19.5
COC(=O)c1sc2nc(C)c([N+](=O)[O-])c(C)c2c1N	45.9*	15.7	-6.6	-3.6	4.1	17.8
O=C(NCCCSc1ccccc1)c1cc(Br)ccc1O	-9.2	12.9	33.0*	1.1	-14.9	2.3
CCCCNc1c(-c2ccc(-c3ccc(C(C)=O)cc3)c(OC)c2)nc2cc(C)ccn12	-13.1	6.5	17.1	-9.8	-36.1	25.4
Cc1nc(NC(=O)c2ccc(Br)o2)ccc1Br	15.8*	0.2	2.0	-0.4	5.5	-4.5
C=CCN(c1ccccc1OC)S(=O)(=O)c1cccc(C(=O)OCC(=O)c2c(N)n(C)c(=O)n(C)c2=O)c1	-13.4	15.3	26.9*	-3.3	-34.2	14.3
O=C(NNC(=O)c1cc2cc3ccccc3nc2s1)c1cccc(Cl)c1	29.8*	1.2	5.4	-2.2	13.4	2.6
COC(=O)Cn1c(=O)cnc2ccccc21	-0.3	-1.3	-3.3	0.7	1.9	4.0
CCCn1c(N)c(C(=O)COC(=O)CNC(=O)c2ccccc2OCC)c(=O)[nH]c1=O	1.8	0.2	13.3	1.7	-6.9	-3.4
CC1(C(=O)O)COC(c2ccc(Cl)cc2)OC1 (centres undefined)	9.0	0.9	2.0	-2.6	4.8	-0.9
O=C(/C=C/c1ccccc1)Nc1cccc(C(=O)NC2CC2)c1	-3.5	4.7	5.0	4.3	-5.3	-9.7
CCN1CCN(CNC(=O)c2cnccn2)CC1	19.1	0.7	4.7	-1.7	20.7*	-1.0
CC(Sc1nc(N)cc(=O)[nH]1)C(=O)N1CCOCC1 (centres undefined)	6.2	1.1	2.1	-1.5	0.4	-9.9
CCOC(=O)N1CCC(N2CCN(Cc3ccc(F)c(F)c3)C(CCO)C2)CC1 (centres undefined)	1.8	1.5	-2.4	-8.9	3.2	-1.4
NS(=O)(=O)c1ccc(NS(=O)(=O)c2ccc(NC(=O)c3ccc(-c4ccccc4)cc3)cc2)cc1	-0.5	1.6	0.6	27.2*	-3.6	-1.7
Cc1cccc(C)c1OCCCCN1CCNCC1	7.8	2.8	5.0	-0.4	4.2	-8.6
